≈ marks a conversion by molar mass, not a printed value.
Experiments:
Enterobacter cloacae [1] = assay: Potentiation of meropenem-induced antibacterial activity against carbapenem-resistant Enterobacter cloacae isolate 27 harboring CTX-M-3, CTX-M-14, TEM-1 and SHV-12 assessed as meropenem MIC by CLSI protocol based assay (reference value: 32 ug/ml); type: functional
Enterobacter cloacae [2] = assay: Potentiation of meropenem-induced antibacterial activity against carbapenem-resistant Enterobacter cloacae isolate 19 harboring CTX-M-14 and KPC-2 assessed as meropenem MIC by CLSI protocol based assay (Rvb >= 128 ug/ml); type: functional
Enterobacter cloacae [3] = assay: Potentiation of meropenem-induced antibacterial activity against carbapenem-resistant Enterobacter cloacae isolate 28 harboring TEM-1 and SHV-12 assessed as meropenem MIC by CLSI protocol based assay (reference value: 32 ug/ml); type: functional
Citrobacter freundii [4] = assay: Potentiation of meropenem-induced antibacterial activity against carbapenem-resistant Citrobacter freundii isolate 05 harboring SHV-12 assessed as meropenem MIC by CLSI protocol based assay (Rvb >= 128 ug/ml); type: functional
Citrobacter freundii [5] = assay: Growth inhibition of carbapenem-resistant Citrobacter freundii isolate 05 harboring SHV-12 by CLSI protocol based assay; type: functional
Enterobacter cloacae [6] = assay: Growth inhibition of carbapenem-resistant Enterobacter cloacae isolate 10 harboring CTX-M-14, TEM-1 and SHV-12 by CLSI protocol based assay; type: functional
Klebsiella pneumoniae [7] = assay: Potentiation of meropenem-induced antibacterial activity against carbapenem-resistant Klebsiella pneumoniae isolate 14 harboring CTX-M-14, KPC-2 and SHV-12 assessed as meropenem MIC by CLSI protocol based assay (Rvb >= 128 ug/ml); type: functional
Enterobacter cloacae [8] = assay: Growth inhibition of carbapenem-resistant Enterobacter cloacae isolate 27 harboring CTX-M-3, CTX-M-14, TEM-1 and SHV-12 by CLSI protocol based assay; type: functional
Escherichia coli [9] = assay: Growth inhibition of carbapenem-resistant Escherichia coli isolate 06 harboring CTX-M-14, CTX-M-3 and SHV-12 by CLSI protocol based assay; type: functional
Klebsiella pneumoniae [10] = assay: Growth inhibition of carbapenem-resistant Klebsiella pneumoniae isolate 14 harboring CTX-M-14, KPC-2 and SHV-12 by CLSI protocol based assay; type: functional
Escherichia coli [11] = assay: Synergistic antibacterial activity against carbapenem-resistant Escherichia coli isolate 45 assessed as fractional inhibitory concentration index in presence of meropenem by CLSI protocol based assay; type: functional
How it was run: (§1)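 FIC index from MICs of compound alone, meropenem alone, and the 1:1 (mass) compound–meropenem combination, read by eye after overnight incubation in a CLSI-based assay. FIC index = MICcombo/MICcpd + MICcombo/MICMem. FIC index ≤0.5 counted as synergy. At least triplicate assays. Clinical NDM-1 isolates for 17-39; E. coli TG1 carrying the IncX3 blaNDM-1 plasmid for 15.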

Citrobacter freundii [12] = assay: Growth inhibition of carbapenem-resistant Citrobacter freundii isolate 35 harboring CTX-M-3, KPC-2 and SHV-12 by CLSI protocol based assay; type: functional
Klebsiella oxytoca [13] = assay: Potentiation of meropenem-induced antibacterial activity against carbapenem-resistant Klebsiella oxytoca isolate 16 harboring SHV-12 assessed as meropenem MIC by CLSI protocol based assay (Rvb >= 128 ug/ml); type: functional
Enterobacter cloacae [14] = assay: Synergistic antibacterial activity against carbapenem-resistant Enterobacter cloacae isolate 22 harboring CTX-M-14, TEM-1 and SHV-12 assessed as fractional inhibitory concentration index in presence of meropenem by CLSI protocol based assay; type: functional; how it was run: as §1
Enterobacter cloacae [15] = assay: Synergistic antibacterial activity against carbapenem-resistant Enterobacter cloacae isolate 19 harboring CTX-M-14 and KPC-2 assessed as fractional inhibitory concentration index in presence of meropenem by CLSI protocol based assay; type: functional
Enterobacter cloacae [16] = assay: Growth inhibition of carbapenem-resistant Enterobacter cloacae isolate 08 harboring CTX-M-14, TEM-1 and SHV-12 by CLSI protocol based assay; type: functional
Escherichia coli [17] = assay: Growth inhibition of carbapenem-resistant Escherichia coli isolate 33 harboring CTX-M-15 by CLSI protocol based assay; type: functional
Escherichia coli [18] = assay: Potentiation of meropenem-induced antibacterial activity against carbapenem-resistant Escherichia coli isolate 06 harboring CTX-M-14, CTX-M-3 and SHV-12 assessed as meropenem MIC by CLSI protocol based assay (Rvb >= 128 ug/ml); type: functional
Enterobacter cloacae [19] = assay: Growth inhibition of carbapenem-resistant Enterobacter cloacae isolate 09 harboring CTX-M-3, CTX-M-14, TEM-1 and SHV-12 by CLSI protocol based assay; type: functional
Klebsiella pneumoniae [20] = assay: Growth inhibition of carbapenem-resistant Klebsiella pneumoniae isolate 04 harboring CTX-M-14, VIM-1, TEM-1 and SHV-12 by CLSI protocol based assay; type: functional
Escherichia coli [21] = assay: Potentiation of meropenem-induced antibacterial activity against carbapenem-resistant Escherichia coli isolate 45 assessed as meropenem MIC by CLSI protocol based assay (Rvb >= 128 ug/ml); type: functional
[22] = Growth inhibition of Escherichia coli TG1 transformed with IncX3 plasmid expressing blaNDM-1 incubated for overnight by CLSI protocol based assay; conditions: 12 h
Enterobacter cloacae [23] = assay: Growth inhibition of carbapenem-resistant Enterobacter cloacae isolate 19 harboring CTX-M-14 and KPC-2 by CLSI protocol based assay; type: functional
Enterobacter cloacae [24] = assay: Synergistic antibacterial activity against carbapenem-resistant Enterobacter cloacae isolate 28 harboring TEM-1 and SHV-12 assessed as fractional inhibitory concentration index in presence of meropenem by CLSI protocol based assay; type: functional; how it was run: as §1
Escherichia coli [25] = assay: Synergistic antibacterial activity against Escherichia coli TG1 transformed with IncX3 plasmid expressing blaNDM-1 assessed as fractional inhibitory concentration index in presence of meropenem incubated for overnight by CLSI protocol based assay; type: functional; conditions: time 12 hrs; how it was run: as §1
Escherichia coli [26] = assay: Potentiation of meropenem-induced antibacterial activity against carbapenem-resistant Escherichia coli isolate 34 harboring CTX-M-15, TEM-1 and SHV-12 assessed as meropenem MIC by CLSI protocol based assay (reference value: 64 ug/ml); type: functional
Klebsiella oxytoca [27] = assay: Growth inhibition of carbapenem-resistant Klebsiella oxytoca isolate 16 harboring SHV-12 by CLSI protocol based assay; type: functional
Enterobacter cloacae [28] = assay: Growth inhibition of carbapenem-resistant Enterobacter cloacae isolate 07 harboring CTX-M-14, TEM-1 and SHV-12 by CLSI protocol based assay; type: functional
Escherichia coli [29] = assay: Growth inhibition of carbapenem-resistant Escherichia coli isolate 45 by CLSI protocol based assay; type: functional
Citrobacter freundii [30] = assay: Potentiation of meropenem-induced antibacterial activity against carbapenem-resistant Citrobacter freundii isolate 43 assessed as meropenem MIC by CLSI protocol based assay (Rvb >= 128 ug/ml); type: functional
Escherichia coli [31] = assay: Synergistic antibacterial activity against carbapenem-resistant Escherichia coli isolate 34 harboring CTX-M-15, TEM-1 and SHV-12 assessed as fractional inhibitory concentration index in presence of meropenem by CLSI protocol based assay; type: functional; how it was run: as §1
Enterobacter cloacae [32] = assay: Potentiation of meropenem-induced antibacterial activity against carbapenem-resistant Enterobacter cloacae isolate 10 harboring CTX-M-14, TEM-1 and SHV-12 assessed as meropenem MIC by CLSI protocol based assay (reference value: 64 ug/ml); type: functional
Escherichia coli [33] = assay: Synergistic antibacterial activity against carbapenem-resistant Escherichia coli isolate 06 harboring CTX-M-14, CTX-M-3 and SHV-12 assessed as fractional inhibitory concentration index in presence of meropenem by CLSI protocol based assay; type: functional; how it was run: as §1

Compound	MIC (Enterobacter cloacae [1])	MIC (Enterobacter cloacae [2])	MIC (Enterobacter cloacae [3])	MIC (Citrobacter freundii [4])	MIC (Citrobacter freundii [5])	MIC (Enterobacter cloacae [6])	MIC (Klebsiella pneumoniae [7])	MIC (Enterobacter cloacae [8])	MIC (Escherichia coli [9])	MIC (Klebsiella pneumoniae [10])	fractional inhibitory concentration index (FICI) (Escherichia coli [11])	MIC (Citrobacter freundii [12])	MIC (Klebsiella oxytoca [13])	fractional inhibitory concentration index (FICI) (Enterobacter cloacae [14])	fractional inhibitory concentration index (FICI) (Enterobacter cloacae [15])	MIC (Enterobacter cloacae [16])	MIC (Escherichia coli [17])	MIC (Escherichia coli [18])	MIC (Enterobacter cloacae [19])	MIC (Klebsiella pneumoniae [20])	other results
O=c1c2ccccc2[se]n1-c1ccccc1 [EBSELEN]	64 µg/mL	≥ 128 µg/mL	64 µg/mL	16 µg/mL	≥ 128 µg/mL	≥ 128 µg/mL	≥ 128 µg/mL	≥ 128 µg/mL	≥ 128 µg/mL	≥ 128 µg/mL	0.25	≥ 128 µg/mL	32 µg/mL	2	2	≥ 128 µg/mL	≥ 128 µg/mL	64 µg/mL	≥ 128 µg/mL	≥ 128 µg/mL	MIC (Escherichia coli [21]): 16 µg/mL; MIC [22]: 64 µg/mL (≈ 233 µM); MIC (Enterobacter cloacae [23]): ≥ 128 µg/mL; fractional inhibitory concentration index (FICI) (Enterobacter cloacae [24]): 2.5; fractional inhibitory concentration index (FICI) (Escherichia coli [25]): 0.5; MIC (Escherichia coli [26]): 16 µg/mL; MIC (Klebsiella oxytoca [27]): ≥ 128 µg/mL; MIC (Enterobacter cloacae [28]): ≥ 128 µg/mL; MIC (Escherichia coli [29]): ≥ 128 µg/mL; MIC (Citrobacter freundii [30]): 32 µg/mL; fractional inhibitory concentration index (FICI) (Escherichia coli [31]): 0.38; MIC (Enterobacter cloacae [32]): 64 µg/mL; fractional inhibitory concentration index (FICI) (Escherichia coli [33]): 1
CC(C)(C)OC(=O)NCCn1[se]c2ccccc2c1=O	4 µg/mL	16 µg/mL	4 µg/mL	8 µg/mL	≥ 128 µg/mL	≥ 128 µg/mL	8 µg/mL	≥ 128 µg/mL	≥ 128 µg/mL	≥ 128 µg/mL	0.06	≥ 128 µg/mL	8 µg/mL	0.25	0.25	≥ 128 µg/mL	≥ 128 µg/mL	8 µg/mL	≥ 128 µg/mL	≥ 128 µg/mL	MIC (Escherichia coli [21]): 4 µg/mL; MIC [22]: >= 128 ug ml-1; MIC (Enterobacter cloacae [23]): ≥ 128 µg/mL; fractional inhibitory concentration index (FICI) (Enterobacter cloacae [24]): 0.16; fractional inhibitory concentration index (FICI) (Escherichia coli [25]): 0.047; MIC (Escherichia coli [26]): 4 µg/mL; MIC (Klebsiella oxytoca [27]): ≥ 128 µg/mL; MIC (Enterobacter cloacae [28]): ≥ 128 µg/mL; MIC (Escherichia coli [29]): ≥ 128 µg/mL; MIC (Citrobacter freundii [30]): 16 µg/mL; fractional inhibitory concentration index (FICI) (Escherichia coli [31]): 0.09; MIC (Enterobacter cloacae [32]): 8 µg/mL; fractional inhibitory concentration index (FICI) (Escherichia coli [33]): 0.13

From ChEMBL document CHEMBL4673212, “Investigation of synergistic antimicrobial effects of the drug combinations of meropenem and 1,2-benzisoselenazol-3(2H)-one derivatives on carbapenem-resistant Enterobacteriaceae producing NDM-1” (Eur J Med Chem, 2018)
